Results from ChEMBL document CHEMBL1134263, “Syntheses and evaluation of quinoline derivatives as novel retinoic acid receptor alpha antagonists” (Bioorg Med Chem Lett, 2001).
pIC50: −log10 of the molar value.

Tests used:
HL-60 [1] = test: Agonistic activity was evaluated by HL-60 cell differentiation activity; format: functional, Homo sapiens
How it was run: (§1)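 HL-60 cell differentiation was read out as CD11b expression, used as the differentiation marker.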

[2] = target: T1, Retinoic acid receptor beta (Homo sapiens) (UniProt P10826); test: Retinoid activity at Retinoic acid receptor beta was evaluated relative to that of All-trans retinoic acids(Mean of ATRA EC50 = 1.02 nM)
T1 sequence (whole entry): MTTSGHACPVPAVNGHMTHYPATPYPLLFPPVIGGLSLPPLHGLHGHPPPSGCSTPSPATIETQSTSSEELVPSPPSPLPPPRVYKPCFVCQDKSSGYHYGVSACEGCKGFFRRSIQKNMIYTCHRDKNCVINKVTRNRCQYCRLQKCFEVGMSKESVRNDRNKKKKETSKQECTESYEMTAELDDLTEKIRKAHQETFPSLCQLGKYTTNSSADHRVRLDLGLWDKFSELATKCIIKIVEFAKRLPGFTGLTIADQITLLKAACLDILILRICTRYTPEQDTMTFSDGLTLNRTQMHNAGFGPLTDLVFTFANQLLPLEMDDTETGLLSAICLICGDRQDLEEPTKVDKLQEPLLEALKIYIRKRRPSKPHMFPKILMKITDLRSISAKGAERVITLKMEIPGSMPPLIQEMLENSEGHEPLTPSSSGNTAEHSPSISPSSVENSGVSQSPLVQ
How it was run: (§2)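 Gene transcription was induced in a co-transfection transactivation assay at each RAR subtype. Full dose-response curves started from 0.1 nM. EC30 is the concentration giving 30% of the maximal observed response. The reported value is the mean of EC30/ATRA EC30. Activity was taken as not detectable when EC30 > 3000 nM.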

[3] = target: T1, Retinoic acid receptor beta (Homo sapiens); test: In vitro binding affinity towards Retinoic acid receptor beta evaluated relative to that of All-trans retinoic acids(Mean of ATRA IC50 = 0.52 nM)
[4] = target: T2, Retinoic acid receptor gamma (Homo sapiens) (UniProt P13631); test: Retinoid activity at Retinoic acid receptor gamma was evaluated relative to that of All-trans retinoic acids(Mean of ATRA EC50 = 0.26 nM); how it was run: as §2
T2 sequence (whole entry): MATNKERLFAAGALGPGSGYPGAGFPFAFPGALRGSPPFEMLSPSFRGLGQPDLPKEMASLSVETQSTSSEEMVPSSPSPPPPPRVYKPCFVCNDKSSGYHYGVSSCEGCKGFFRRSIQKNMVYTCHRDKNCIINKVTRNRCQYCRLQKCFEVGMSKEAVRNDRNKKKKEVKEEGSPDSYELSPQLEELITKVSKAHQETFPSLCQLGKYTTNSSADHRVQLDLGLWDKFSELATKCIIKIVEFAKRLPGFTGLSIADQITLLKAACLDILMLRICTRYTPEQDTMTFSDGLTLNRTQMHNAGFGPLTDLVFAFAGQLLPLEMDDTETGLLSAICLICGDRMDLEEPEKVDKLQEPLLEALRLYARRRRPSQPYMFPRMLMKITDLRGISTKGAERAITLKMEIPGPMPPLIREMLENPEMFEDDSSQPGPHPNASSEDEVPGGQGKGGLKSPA

[5] = target: T2, Retinoic acid receptor gamma (Homo sapiens); test: In vitro binding affinity towards Retinoic acid receptor gamma evaluated relative to that of All-trans retinoic acids(Mean of ATRA IC50 = 0.42 nM)
[6] = target: T3, Retinoic acid receptor alpha (Homo sapiens) (UniProt P10276); test: Retinoid activity at Retinoic acid receptor alpha was evaluated relative to that of All-trans retinoic acids(Mean of ATRA EC50 = 1.06 nM); how it was run: as §2
T3 sequence (whole entry): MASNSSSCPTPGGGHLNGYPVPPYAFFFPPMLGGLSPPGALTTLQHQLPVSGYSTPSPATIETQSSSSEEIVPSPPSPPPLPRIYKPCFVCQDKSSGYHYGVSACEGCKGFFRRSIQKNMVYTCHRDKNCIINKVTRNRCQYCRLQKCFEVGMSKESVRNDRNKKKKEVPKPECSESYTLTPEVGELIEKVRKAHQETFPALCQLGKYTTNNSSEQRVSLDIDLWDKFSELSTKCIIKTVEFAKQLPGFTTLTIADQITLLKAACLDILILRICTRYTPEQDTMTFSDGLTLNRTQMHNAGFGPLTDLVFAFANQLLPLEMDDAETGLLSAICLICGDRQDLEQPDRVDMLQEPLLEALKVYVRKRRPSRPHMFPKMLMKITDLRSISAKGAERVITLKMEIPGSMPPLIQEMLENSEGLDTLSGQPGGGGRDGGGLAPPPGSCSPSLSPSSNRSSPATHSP

[7] = target: T3, Retinoic acid receptor alpha (Homo sapiens); test: In vitro binding affinity towards Retinoic acid receptor alpha evaluated relative to that of All-trans retinoic acids(Mean of ATRA IC50 = 0.66 nM)
HL-60 [8] = test: Agonistic activity was evaluated by HL-60 cell differentiation activity; Not detectable; format: functional, Homo sapiens; how it was run: as §1
[9] = target: T3, Retinoic acid receptor alpha (Homo sapiens); test: Retinoid activity at Retinoic acid receptor alpha was evaluated relative to that of All-trans retinoic acids(Mean of ATRA EC50 = 1.06 nM); Not detectable; how it was run: as §2
HL-60 [10] = test: Antagonistic activity was evaluated in terms of inhibition of HL-60 cell differentiation activity by ATRA (10 nM); format: functional, cell-based; conditions: Homo sapiens
How it was run: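 HL-60 cells were induced to differentiate with ATRA (10 nM). Antagonism was scored as inhibition of that differentiation, read out as CD11b expression.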

[11] = target: T2, Retinoic acid receptor gamma (Homo sapiens); test: In vitro binding affinity towards Retinoic acid receptor gamma evaluated relative to that of All-trans retinoic acids(Mean of ATRA IC50 = 0.42 nM); Not detectable
[12] = target: T4, Retinoic acid receptor alpha (Homo sapiens, UniProt P10276); test: Antagonistic activity was evaluated in terms of inhibition of Retinoic acid receptor alpha transactivation by ATRA (50 nM); format: functional
T4 sequence (P10276 whole entry): T3 sequence (whole entry)

[13] = target: T5, Retinoic acid receptor gamma (Homo sapiens, UniProt P13631); test: Antagonistic activity was evaluated in terms of inhibition of Retinoic acid receptor gamma transactivation by ATRA (50 nM); Not detectable; format: functional
T5 sequence (P13631 whole entry): T2 sequence (whole entry)

[14] = target: T6, Retinoic acid receptor beta (Homo sapiens, UniProt P10826); test: Antagonistic activity was evaluated in terms of inhibition of Retinoic acid receptor beta transactivation by ATRA (50 nM); Not detectable; format: functional
T6 sequence (P10826 whole entry): T1 sequence (whole entry)

SMILES | ED30 (HL-60 [1]) | Relative EC30 [2] | Relative IC50 [3] | Relative EC30 [4] | Relative IC50 [5] | Relative EC30 [6] | Relative IC50 [7] | ED30 (HL-60 [8]) | Relative EC30 [9] | pIC50 (HL-60 [10]) | Relative IC50 [11] | pIC50 [12] | pIC50 [13] | pIC50 [14]
CC(C)c1cccc2c(Cl)cc(-c3ccc(-c4ccc(C(=O)O)cc4)[nH]3)nc12 | 100 nM | 17 | 79 | 1160 | 251 | 1.9 | 1.3 |  |  |  |  |  |  | 
Cc1cc(-c2ccc(-c3ccc(C(=O)O)cc3)[nH]2)nc2c(C(C)C)cccc12 | 100 nM | 16 | 71 | 903 | 141 | 2.8 | 1.7 |  |  |  |  |  |  | 
COc1cc(-c2ccc(-c3ccc(C(=O)O)cc3)[nH]2)nc2c(C(C)C)cccc12 |  | 38 | 475 | 4460 | 834 |  | 0.8 | >10000 nM | > 3000 | 8.80 |  |  |  | 
CCc1cc(-c2ccc(-c3ccc(C(=O)O)cc3)[nH]2)nc2c(C(C)C)cccc12 |  | 22 | 32 | 180 | 22 | 2.5 | 0.7 | >10000 nM |  | 7.77 |  |  |  | 
CC(C)c1cccc2ccc(-c3ccc(-c4ccc(C(=O)O)cc4)[nH]3)nc12 | 2500 nM | 97 | 579 | 5770 |  | 3 | 5.7 |  |  |  | > 1000 |  |  | 
CC(C)c1cccc2c(-c3ccccc3)cc(-c3ccc(-c4ccc(C(=O)O)cc4)[nH]3)nc12 |  |  | 535 | > 3000 | 432 |  | 1.8 | >10000 nM | > 3000 | 8.19 |  | 7.51 | < 5.52 | < 5.52
